A selection: hits, their analogues and other compounds. The true share with any hit is near 2.3%.
PDI turbidity: inhibitors of human protein disulfide isomerase. P07237. hit rate 0.052% among 350,000. inhibition, % at 10 µM. AID 588391. PDI insulin aggregation turbidity, A650, 90 min;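 active means mean inhibition across replicates of 30% or more, whatever share of single replicates reach that level; inconclusive means mean inhibition below 30% while every single replicate reaches 30%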
Target sequence (P07237 whole entry, looked up): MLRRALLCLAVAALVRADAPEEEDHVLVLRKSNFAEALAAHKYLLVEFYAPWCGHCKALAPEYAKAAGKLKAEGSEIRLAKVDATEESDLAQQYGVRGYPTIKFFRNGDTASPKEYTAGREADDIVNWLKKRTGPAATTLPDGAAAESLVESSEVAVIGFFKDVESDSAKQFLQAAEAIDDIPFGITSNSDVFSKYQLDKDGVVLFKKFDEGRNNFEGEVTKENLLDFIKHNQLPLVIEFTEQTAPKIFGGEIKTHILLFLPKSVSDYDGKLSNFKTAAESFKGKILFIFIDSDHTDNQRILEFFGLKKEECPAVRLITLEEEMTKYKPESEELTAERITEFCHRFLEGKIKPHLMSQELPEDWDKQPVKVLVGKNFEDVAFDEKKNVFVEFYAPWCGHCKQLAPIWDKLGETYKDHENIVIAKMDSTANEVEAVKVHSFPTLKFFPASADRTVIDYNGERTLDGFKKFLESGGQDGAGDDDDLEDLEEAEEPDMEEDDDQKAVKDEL
ERp5 inh: inhibitors of human ERp5 | hit rate 0.05% among 350,000 | ERp5 insulin aggregation, absorbance 650 nm, 90 min | AID 651711 | Q15084 | inhibition, % at 9.99 µM;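 active means mean replicate inhibition above about 25%, with every replicate also reaching it, limit read from the data, passing the limit was not always enough; inconclusive means only one of those two criteria met; inactive means neither criterion met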
C2C12 statin: suppressors of simvastatin-induced myotoxicity in C2C12 myotubes. ATP luminescence, 48 h; scaled: DMSO 0, geranylgeraniol control 100. rescue of ATP level, % at 7.49 µM. hit rate 0.78% among 330,000. AID 602340;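 active means mean ATP rescue above about 67%, or every replicate alone reaching that limit, limit read from the data, passing the limit was not always enough; inconclusive means no clear call, values can overlap the other calls; inactive means mean under the limit and some replicate under it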;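 further: myotubes were challenged with 10 µM simvastatin during compound exposure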
Cneo AK release: causes C. neoformans cell lysis. adenylate kinase release luminescence, 4 h; normalised: neutral wells 0, clomiphene wells 100. hit rate 0.2% among 360,000. lysis activity, % at 15 µM. AID 651654;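 active means mean lysis activity across replicates of at least 80%, whatever share of replicates individually reach that level; inactive means mean lysis activity below 80%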
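Material – log-phase Cryptococcus neoformans yeast cells · Input – 5 × 10^6 yeast cells/mL · Medium – fresh YPD growth medium · Doses – single compound concentration per well · Timing – static 4 h at 37 °C with compound, 1 h detection · Detection – adenylate kinase release luminescence · Read-out – signal increase indicating cell lysis · Control set – Clomiphene as positive lysis control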
DENV2 CPE rescue: inhibitors of DENV2 cytopathic effect | DENV2-infected cells, cytopathic effect rescue, plate reader | CPE inhibition, % at 9.99 µM | hit rate 1.7% among 350,000 | AID 651640; in the data active means CPE inhibition above about 20%, passing the limit was not always enough; inconclusive means no clear call, values can overlap the other calls; tested in BHK-21 cells;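 further: 0% = median of neutral control wells and 100% = median of positive control wells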
F508del corr: CFTR F508del correction in bronchial cells; CFBE cells, YFP halide quenching; stimulated with forskolin plus potentiator P3; % fluorescence drop versus neutral controls; activity (quench increase), % at 7.58 µM; hit rate 0.36% among 350,000; AID 720511;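 active means mean added fluorescence quench of at least 8% versus neutral control, with both replicates also reaching 8%; inconclusive means only one of the mean or replicate conditions met; inactive means mean below 8% and not both replicates reaching 8%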;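 further: cells transiently co-express mutant CFTR-F508del with the halide-sensitive YFP; corrector assay measuring rescue of mutant channel to the surface after 24 h compound exposure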
Active calls of the source: *.

COCC(=O)Nc1ccc2c(c1)[C@H]1C[C@@H](CC(=O)NCc3cc(F)ccc3F)O[C@@H](CO)[C@H]1O2 was read as C2C12 statin -2, Cneo AK release -9, DENV2 CPE rescue 38* and F508del corr -3.
CCOC(=O)c1ccc(NC(=S)N2CCCC(C(=O)OCC)C2)cc1 (stereo not drawn) was read as PDI turbidity -1, ERp5 inh -2, C2C12 statin 90*, Cneo AK release -3, DENV2 CPE rescue 2 and F508del corr 0.
CC(=O)O[C@H]1CC[C@@]2(C)[C@@H](CC[C@H]3[C@@H]4CC[C@H](C(C)O)[C@@]4(C)CC(=O)[C@@H]32)C1 (stereo partly drawn) was read as PDI turbidity 1, ERp5 inh 2, C2C12 statin 6, Cneo AK release -6, DENV2 CPE rescue 37* and F508del corr -1.
For C[C@@H]1CN([C@@H](C)CO)S(=O)(=O)c2ccc(C#CC3CC3)cc2O[C@H]1CN(C)Cc1cncnc1 the results were C2C12 statin -61 and F508del corr 1.
Screening C[C@@H]1CCCCO[C@@H](CN(C)CC2CC2)[C@@H](C)CN([C@H](C)CO)C(=O)c2cc(NC(=O)Nc3ccc(F)cc3)ccc2O1 returned ERp5 inh 1, C2C12 statin 48, Cneo AK release 2, DENV2 CPE rescue 78* and F508del corr -1.
Screening COCC(=O)Nc1ccc2c(c1)C(=O)N(C)[C@H]1CC[C@@H](CC(=O)OC)O[C@@H]1CO2 returned C2C12 statin 4, Cneo AK release -2, DENV2 CPE rescue -2 and F508del corr 0.
`C[C@H]1CN([C@@H](C)CO)C(=O)Cc2cc(NC(=O)Cn3cnnn3)ccc2O[C@H]1CN(C)Cc1ccncc1` gave PDI turbidity 1, ERp5 inh 0, C2C12 statin 3, Cneo AK release 12, DENV2 CPE rescue 1 and F508del corr 1.
Screening Cn1cnc(S(=O)(=O)N[C@@H]2C=C[C@H](CC(=O)Nc3ccc(-c4ccccc4)cc3)O[C@@H]2CO)c1 returned ERp5 inh 1, C2C12 statin 1, Cneo AK release -1, DENV2 CPE rescue 1 and F508del corr 3.
CC(=O)C1=C(O)C(=O)N(CCc2ccccc2)C1c1ccccc1[N+](=O)[O-] (stereo not drawn) was read as PDI turbidity -16, ERp5 inh 4, DENV2 CPE rescue 31* and F508del corr 0.
For CCc1nc(SCc2ccc(Cl)cc2)n[nH]1 the results were PDI turbidity 7, ERp5 inh 2, DENV2 CPE rescue 1 and F508del corr 2.
For C[C@H]1CN([C@@H](C)CO)C(=O)Cc2cc(NS(=O)(=O)c3cccs3)ccc2O[C@@H]1CN(C)C(=O)NC1CCCCC1 the results were ERp5 inh 8, C2C12 statin -12, Cneo AK release 43, DENV2 CPE rescue inconclusive and F508del corr -1.
`CN1C(C(=O)NCCc2cccs2)CC2Cn3c(nc4cc(Cl)c(Cl)cc43)C21` (stereo not drawn) gave PDI turbidity 4, ERp5 inh 2, C2C12 statin -7, Cneo AK release -3, DENV2 CPE rescue 80* and F508del corr 1.
`CC1OC(OCC2OC(Oc3c(-c4ccc(O)cc4)oc4cc(O)cc(O)c4c3=O)C(O)C(O)C2O)C(O)C(O)C1O` (stereo not drawn) gave ERp5 inh -1, C2C12 statin -1, Cneo AK release -1, DENV2 CPE rescue 4 and F508del corr -2.
Screening CCCc1c(C(=O)Nc2ccc(F)cc2F)cnn1-c1ccccc1 returned PDI turbidity -2, ERp5 inh 2, C2C12 statin 4, DENV2 CPE rescue -2 and F508del corr 0.
For CCNc1nc(N)c(C(=O)C23CC4CC(CC(C4)C2)C3)s1 the results were PDI turbidity -4, ERp5 inh -4, C2C12 statin -25, Cneo AK release 0, DENV2 CPE rescue 53* and F508del corr 0.
For O=C(C[C@@H]1CC[C@H]2[C@@H](COC[C@@H](O)CN2C(=O)Nc2ccccc2)O1)NCCc1ccncc1 the results were ERp5 inh 0, C2C12 statin -1, Cneo AK release -1, DENV2 CPE rescue -14 and F508del corr 2.
`COC(=O)C[C@@H]1CC[C@H]2[C@H](COc3ccc(NC(=O)Nc4ccccc4C)cc3C(=O)N2C)O1` gave ERp5 inh 9, C2C12 statin -12, Cneo AK release 3, DENV2 CPE rescue inconclusive and F508del corr -2.
For CC1(C)Cc2c(C#N)c(N3CCN(C(=O)c4ccco4)CC3)nc(-c3ccco3)c2CS1 the results were PDI turbidity -2, C2C12 statin 121* and Cneo AK release -3.
`Cc1ccc(CSCC(=O)Nc2ccc3c(c2)OCO3)cc1` gave PDI turbidity -2, ERp5 inh 1, C2C12 statin 103* and Cneo AK release 1.
For COc1cc(OC)cc(C(=O)NCCOc2ccccc2)c1 the results were PDI turbidity -9 and Cneo AK release 0.
C[C@@H]1CN([C@@H](C)CO)C(=O)c2cc(NC(=O)Nc3ccc(C(F)(F)F)cc3)ccc2O[C@@H](C)CCCCO[C@H]1CN(C)Cc1ccccc1 was read as ERp5 inh 8, Cneo AK release 2, DENV2 CPE rescue -9 and F508del corr 0.
For CN(C)CCCNC(=O)OC1CC2CC1[C@H]1CCCCN1C2=O (stereo partly drawn) the results were ERp5 inh 0, DENV2 CPE rescue 48* and F508del corr -1.
O=C(/C=C/c1ccc(Cl)cc1)N1CCN(c2c(Cl)cccc2[N+](=O)[O-])CC1 was read as PDI turbidity 13, ERp5 inh -3, Cneo AK release 0, DENV2 CPE rescue -4 and F508del corr 2.
`CNC[C@H]1Oc2c(NS(=O)(=O)c3ccccc3)cccc2C(=O)N([C@H](C)CO)C[C@H]1C` gave ERp5 inh -10, C2C12 statin -4, Cneo AK release -2, DENV2 CPE rescue -3 and F508del corr -1.
Screening COc1ccc2c3c([nH]c2c1)[C@H](CO)N(C(=O)C1CCOCC1)CC31CN(Cc2cccc(F)c2)C1 returned ERp5 inh -5, DENV2 CPE rescue 1 and F508del corr 0.
Screening COc1ccc2o/c(=N\O)c(C(=O)Nc3ccc(C)cc3)cc2c1 returned PDI turbidity -4, ERp5 inh -1, DENV2 CPE rescue 25* and F508del corr -2.

Bioassay records: PubChem, Broad Institute
